Holding throughout (type): functional
In experiment [1] the test system is Streptococcus mutans. Briefly: Antibacterial activity against Streptococcus mutans ATCC 25175 after 24 hrs. The settings on record: ATCC 25175, 24 h. Put shortly: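 S. mutans grown aerobically at 37 °C in Todd-Hewitt broth with 0.001% hemin and 0.0001% vitamin K. Overnight culture diluted to OD660 0.2 and mixed 1:1 with serial compound dilutions (80 to 5 μM). Vehicle-only and penicillin G controls included. MIC = lowest concentration with complete growth inhibition after 24 h. Triplicate.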

In a further experiment the test system is Candida albicans. Briefly: Antifungal activity against Candida albicans ATCC 28366 assessed as growth inhibition at 80 uM after 24 hrs. Put shortly: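 C. albicans cultured aerobically at 37 °C in yeast nitrogen base with 0.5% glucose. Overnight culture diluted to OD660 0.2 and added 1:1 to compound dilutions, top level 80 μM. Vehicle-only and nystatin controls included. Growth inhibition scored after 24 h. Triplicate.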

The subject of experiment [2] is Streptococcus mutans. Put plainly: Bactericidal activity against Streptococcus mutans ATCC 25175 after 24 hrs. The conditions noted are these: ATCC 25175, 24 h. Put shortly:
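MBC for S. mutans was run after the aerobic 37 °C THBHK microdilution (80 to 5 μM, 24 h). 10 μL aliquots from wells lacking visible growth were plated on solid medium to find the minimal bactericidal concentration. Penicillin G served as reference. Triplicate.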

The test system of experiment [3] is Porphyromonas gingivalis. Briefly: Bactericidal activity against Porphyromonas gingivalis ATCC 33277 after 24 hrs. The settings on record: ATCC 33277, 24 h. An outline of the steps:
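For MBC, P. gingivalis was run as in the anaerobic broth MIC set-up (THBHK, 37 °C, 24 h, 80 to 5 μM). 10 μL from wells without visible growth was spread on solid medium. MBC was read from these subcultures. Penicillin G served as reference. Triplicate.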

Experiment [4] deals with Porphyromonas gingivalis. Briefly: Antibacterial activity against Porphyromonas gingivalis ATCC 33277 after 24 hrs. The conditions noted are these: ATCC 33277, 24 h. An outline of the steps:
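P. gingivalis grown anaerobically (N2-H2-CO2 80:10:10) at 37 °C in Todd-Hewitt broth with 0.001% hemin and 0.0001% vitamin K. Overnight culture diluted to OD660 0.2 and added 1:1 to serial dilutions of compound (80 to 5 μM). Vehicle-only and penicillin G controls. After 24 h, MIC taken as lowest concentration giving complete growth inhibition. Triplicate.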

≈ marks a conversion by molar mass, not a printed value. Calls of active or inactive are those of the source. Where only a bound is given, the exact number is not on record here.

As for `CCCCCc1c(Oc2cc(OC)cc3c2C(=O)OC3(CCCC)OC)c(O)cc(O)c1C(=O)O` (centres undefined), the minimal inhibitory concentration (MIC) against Streptococcus mutans [1] and against Porphyromonas gingivalis [4] was 80 µM (≈ 39.1 µg/mL) in each case. Further, the “growth inhibition (GI)” value in the experiment with Candida albicans is “inactive”. Moreover, the MBC against Streptococcus mutans [2] and against Porphyromonas gingivalis [3] was 80 µM (≈ 39.1 µg/mL) each time.

On to `CCCCCc1cc(O)cc(O)c1Oc1cc(OC)cc2c1C(=O)OC2(CCCC)OC` (centres undefined), for which the MIC against Streptococcus mutans [1] and in the experiment on Porphyromonas gingivalis [4] was 80 µM (≈ 35.6 µg/mL) in each case. Further, in the experiment on Candida albicans, the “growth inhibition (GI)” value is “inactive”. For the same molecule, the MBC in the experiment with Streptococcus mutans [2] and against Porphyromonas gingivalis [3] was 80 µM (≈ 35.6 µg/mL) each time.

Take `Cc1c(C(=O)O)c(O)cc2oc3cc(O)cc(CO)c3c12`: the MIC with Streptococcus mutans [1] and in the experiment on Porphyromonas gingivalis [4] was greater than 80 µM in each case. In the experiment on Candida albicans, the “growth inhibition (GI)” value is “inactive”. The MBC with Streptococcus mutans [2] and against Porphyromonas gingivalis [3] was greater than 80 µM throughout.

Turning to `CC1(C)S[C@@H]2[C@H](NC(=O)Cc3ccccc3)C(=O)N2[C@H]1C(=O)O` [PENICILLIN G], the MIC in the experiment on Streptococcus mutans [1] was determined as 0.15 µM (≈ 0.0502 µg/mL); against Porphyromonas gingivalis [4], 0.29 µM (≈ 0.097 µg/mL). Also, the MBC in the experiment with Streptococcus mutans [2] was determined as 4.7 µM (≈ 1.57 µg/mL); in the experiment with Porphyromonas gingivalis [3] it was 2.3 µM (≈ 0.769 µg/mL).

As for `CCC/C=C1\OC(=O)c2c(Oc3c(O)cc(O)cc3CCCCC)cc(OC)cc21`, the minimum inhibitory concentration (MIC) with Streptococcus mutans [1] turned out to be 10 µM (≈ 4.12 µg/mL); in the experiment with Porphyromonas gingivalis [4], 20 µM (≈ 8.25 µg/mL). Besides, in the experiment on Candida albicans, the “growth inhibition (GI)” value is “inactive”. Further, the MBC in the experiment on Streptococcus mutans [2] and in the experiment with Porphyromonas gingivalis [3] was 20 µM (≈ 8.25 µg/mL) throughout.

Regarding `CCCCCc1c2c(cc(O)c1C(=O)O)OC(=O)c1c(cc(OC)cc1C(=O)CCCC)O2` [LOBARIC ACID], the MIC in the experiment on Streptococcus mutans [1] came to 20 µM (≈ 9.13 µg/mL); with Porphyromonas gingivalis [4], 80 µM (≈ 36.5 µg/mL). Moreover, the “growth inhibition (GI)” value in the experiment with Candida albicans was “inactive”. The MBC against Streptococcus mutans [2] and in the experiment with Porphyromonas gingivalis [3] was 80 µM (≈ 36.5 µg/mL) throughout.

For the molecule `COC(=O)c1c(C)cc(O)c(C=O)c1O` [METHYL HAEMATOMMATE], the MIC with Streptococcus mutans [1] and against Porphyromonas gingivalis [4] was greater than 80 µM in each case. For the same molecule, the “growth inhibition (GI)” value with Candida albicans is “inactive”. The MBC against Streptococcus mutans [2] and with Porphyromonas gingivalis [3] was greater than 80 µM throughout.

On to `CCCCCc1cc(O)cc(O)c1Oc1cc(OC)cc(C(=O)CCCC)c1C(=O)OC`, for which the MIC with Streptococcus mutans [1] and against Porphyromonas gingivalis [4] was 80 µM (≈ 35.6 µg/mL) in each case. In the experiment on Candida albicans, the “growth inhibition (GI)” value is “inactive”. Also, the figures for the minimal bactericidal concentration (MBC) in the experiment with Streptococcus mutans [2] and in the experiment on Porphyromonas gingivalis [3] were greater than 80 µM and 80 µM (≈ 35.6 µg/mL), respectively.

As for `Cc1cc(O)cc2oc3cc(O)cc(CO)c3c12`, the minimum inhibitory concentration (MIC) with Streptococcus mutans [1] and against Porphyromonas gingivalis [4] was greater than 80 µM each time. Further, the “growth inhibition (GI)” value in the experiment on Candida albicans is “inactive”. Besides, the minimal bactericidal concentration (MBC) against Streptococcus mutans [2] and in the experiment with Porphyromonas gingivalis [3] was greater than 80 µM in each case.

Take `CCCCCc1c(Oc2cc(OC)cc(C(=O)CCCC)c2C(=O)OC)c(O)cc(O)c1C(=O)O`: the values for the MIC against Streptococcus mutans [1] and against Porphyromonas gingivalis [4] were 80 µM (≈ 39.1 µg/mL) and 40 µM (≈ 19.5 µg/mL), respectively. For the same molecule, in the experiment with Candida albicans, the “growth inhibition (GI)” value is “inactive”. The MBC against Streptococcus mutans [2] was greater than 80 µM; against Porphyromonas gingivalis [3], 40 µM (≈ 19.5 µg/mL).

As to `Cc1c(C(=O)O)c(O)cc2oc3cc(O)cc(C(=O)O)c3c12`, the MIC against Streptococcus mutans [1] and with Porphyromonas gingivalis [4] was greater than 80 µM in each case. Further, the “growth inhibition (GI)” value with Candida albicans was “inactive”. For the same molecule, the MBC with Streptococcus mutans [2] and in the experiment on Porphyromonas gingivalis [3] was greater than 80 µM throughout.

As to `CCCCCc1cc(O)cc(O)c1Oc1cc(OC)cc2c1C(=O)OC2(O)CCCC` (centres undefined) [SAKISACAULON A], the figures for the minimal inhibitory concentration (MIC) against Streptococcus mutans [1] and against Porphyromonas gingivalis [4] were 80 µM (≈ 34.4 µg/mL) and greater than 80 µM, respectively. In addition, in the experiment on Candida albicans, the “growth inhibition (GI)” value is “inactive”. Further, the minimum bactericidal concentration (MBC) was 80 µM (≈ 34.4 µg/mL) in the experiment with Streptococcus mutans [2] and greater than 80 µM against Porphyromonas gingivalis [3].

Turning to `COC(=O)c1c(C)cc(O)c(C)c1O` [ATRARIC ACID], the MIC against Streptococcus mutans [1] and with Porphyromonas gingivalis [4] was greater than 80 µM each time. For the same molecule, the “growth inhibition (GI)” value with Candida albicans is “inactive”. Also, the minimum bactericidal concentration (MBC) in the experiment on Streptococcus mutans [2] and against Porphyromonas gingivalis [3] was greater than 80 µM each time.

Usually MIC stands for the least concentration at which growth counts as inhibited. A low value points to greater potency. What is called MBC is the smallest concentration meeting the test's criterion for killing.
